Active and inactive are the calls of the source. No cut-off for these calls is given here.
How the values were obtained:
[1] = system: Pseudomonas aeruginosa PAO1; test: Inhibition of Pseudomonas aeruginosa PAO1 quorum sensing assessed as inhibition of pycocyanin production at 0.5 mM after 24 hrs by spectrometry
Procedure, shortened: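 PAO1 grown overnight in LB, washed in fresh medium and diluted to OD600 0.05. Aliquots were grown 24 h in tubes with compound at 0.5 mM. Pyocyanin was extracted from filtered culture supernatant and quantified by a published method. Significance versus untreated control was set at P < 0.05.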

[2] = system: Pseudomonas aeruginosa PAO1; test: Inhibition of Pseudomonas aeruginosa PAO1 quorum sensing assessed as inhibition of protease production at 0.5 mM after 10 hrs by colorimetric method
Procedure, shortened: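 PAO1 grown overnight at 37 °C in PB medium ([…]), washed, diluted to OD600 0.05 and grown to midlog. Cells were washed again, reset to OD600 0.05 and cultured 10 h with compound at 0.5 mM. Filtered supernatant was incubated with azocasein in 10 mM Tris pH 7.2 and 1 mM CaCl₂ for 4 h at 37 °C with agitation, then quenched with NaOH and centrifuged.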

Pseudomonas aeruginosa = test: Antibacterial activity at Pseudomonas aeruginosa PAO1 at 2 mM; format: functional, organism-based

With C=C1CC[C@@H]2[C@](C)(CO)[C@H](O)CC[C@@]2(C)[C@@H]1C/C=C1/C(=O)OC[C@H]1OC(=O)CCCC[C@H]1CCSS1 the inhibition [1] was “Active” and the inhibition [2] was “Active”.

With C=C1CC[C@@H]2[C@](C)(CO)[C@H](O)CC[C@@]2(C)[C@@H]1C/C=C1/C(=O)OC[C@H]1OC(=O)/C=C/C the Activity (Pseudomonas aeruginosa) was “inactive”, the inhibition [1] was “Active” and the inhibition [2] was “Active”.

For C=C1CC[C@@H]2[C@](C)(CO)[C@H](O)CC[C@@]2(C)[C@@H]1C/C=C1/C(=O)OC[C@H]1OC(=O)CCCCC1CCCC1, the Activity (Pseudomonas aeruginosa) was “inactive”, the inhibition [1] was “Active” and the inhibition [2] was “Active”.

With C=C1CC[C@@H]2[C@]3(C)COC(C)(C)O[C@@H]3CC[C@@]2(C)[C@@H]1C/C=C1/C(=O)OC[C@H]1OC(=O)/C=C/C1CCCCC1 the Activity (Pseudomonas aeruginosa) was “inactive”.

For C=C1CC[C@@H]2[C@](C)(CO)[C@H](O)CC[C@@]2(C)[C@@H]1C/C=C1/C(=O)OC[C@H]1OC(=O)/C=C/c1ccco1, the Activity (Pseudomonas aeruginosa) was “inactive”, the inhibition [1] was “Active” and the inhibition [2] was “Active”.

For C=C1CC[C@@H]2[C@](C)(CO)[C@H](O)CC[C@@]2(C)[C@@H]1C/C=C1/C(=O)OC[C@H]1OC(=O)/C=C/C1CCCCC1, the Activity (Pseudomonas aeruginosa) was “inactive”, the inhibition [1] was “Active” and the inhibition [2] was “Active”.

With C=C1CC[C@@H]2[C@]3(C)COC(C)(C)O[C@@H]3CC[C@@]2(C)[C@@H]1C/C=C1/C(=O)OC[C@H]1OC(=O)CCCCCCCCCCC the Activity (Pseudomonas aeruginosa) was “inactive”.

C=C1CC[C@@H]2[C@](C)(CO)[C@H](O)CC[C@@]2(C)[C@@H]1C/C=C1/C(=O)OC[C@H]1O was tested, and the inhibition [1] was “Active”.

With C=C1CC[C@@H]2[C@]3(C)COC(C)(C)O[C@@H]3CC[C@@]2(C)[C@@H]1C/C=C1/C(=O)OC[C@H]1OC(=O)CCCC1CCCC1 the Activity (Pseudomonas aeruginosa) was “inactive”.

For C=C1CC[C@@H]2[C@]3(C)COC(C)(C)O[C@@H]3CC[C@@]2(C)[C@@H]1C/C=C1/C(=O)OC[C@H]1OC(=O)CCCCC, the Activity (Pseudomonas aeruginosa) was “inactive”.

With C=C1CC[C@@H]2[C@]3(C)COC(C)(C)O[C@@H]3CC[C@@]2(C)[C@@H]1C/C=C1/C(=O)OC[C@H]1OC(=O)CCCC the Activity (Pseudomonas aeruginosa) was “inactive”.

C=C1CC[C@@H]2[C@]3(C)COC(C)(C)O[C@@H]3CC[C@@]2(C)[C@@H]1C/C=C1/C(=O)OC[C@H]1OC(=O)C12CC3CC(CC(C3)C1)C2 was tested, and the Activity (Pseudomonas aeruginosa) was “inactive”.

For C=C1CC[C@@H]2[C@](C)(CO)[C@H](O)CC[C@@]2(C)[C@@H]1C/C=C1/C(=O)OC[C@H]1OC(=O)CCCC, the Activity (Pseudomonas aeruginosa) was “inactive” and the inhibition [1] was “Active”.

In the case of C=C1CC[C@@H]2[C@](C)(CO)[C@H](O)CC[C@@]2(C)[C@@H]1C/C=C1/C(=O)OC[C@H]1OC(=O)CCCCCCCCCCC, the Activity (Pseudomonas aeruginosa) is reported as “inactive”, the inhibition [1] is reported as “Active” and the inhibition [2] is reported as “Active”.

In the case of C=C1CC[C@@H]2[C@](C)(CO)[C@H](O)CC[C@@]2(C)[C@@H]1C/C=C1/C(=O)OC[C@H]1OC(=O)CCCCCCC, the Activity (Pseudomonas aeruginosa) is reported as “inactive” and the inhibition [1] is reported as “Active”.

C=C1CC[C@@H]2[C@](C)(CO)[C@H](O)CC[C@@]2(C)[C@@H]1C/C=C1/C(=O)OC[C@H]1OC(=O)CC12CC3CC(CC(C3)C1)C2 was tested, and the Activity (Pseudomonas aeruginosa) was “inactive”, the inhibition [1] was “Active” and the inhibition [2] was “Active”.

With C=C1CC[C@@H]2[C@]3(C)COC(C)(C)O[C@@H]3CC[C@@]2(C)[C@@H]1C/C=C1/C(=O)OC[C@H]1OC(=O)CCCCCCC the Activity (Pseudomonas aeruginosa) was “inactive”.

In the case of C=C1CC[C@@H]2[C@](C)(CO)[C@H](O)CC[C@@]2(C)[C@@H]1C/C=C1/C(=O)OC[C@H]1OC(=O)CCCCC, the Activity (Pseudomonas aeruginosa) is reported as “inactive”, the inhibition [1] is reported as “Active” and the inhibition [2] is reported as “Active”.

For C=C1CC[C@@H]2[C@]3(C)COC(C)(C)O[C@@H]3CC[C@@]2(C)[C@@H]1C/C=C1/C(=O)OC[C@H]1OC(=O)/C=C/c1ccco1, the Activity (Pseudomonas aeruginosa) was “inactive”.

For C=C1CC[C@@H]2[C@]3(C)COC(C)(C)O[C@@H]3CC[C@@]2(C)[C@@H]1C/C=C1/C(=O)OC[C@H]1OC(=O)/C=C/C, the Activity (Pseudomonas aeruginosa) was “inactive”.
